Measured values of several laboratories.
Lines come from different studies, so protocols differ.
Target: Myotonin-protein kinase (DMPK, Homo sapiens, UniProt Q09013)
Sequence (Q09013 1-629, as in one of the studies): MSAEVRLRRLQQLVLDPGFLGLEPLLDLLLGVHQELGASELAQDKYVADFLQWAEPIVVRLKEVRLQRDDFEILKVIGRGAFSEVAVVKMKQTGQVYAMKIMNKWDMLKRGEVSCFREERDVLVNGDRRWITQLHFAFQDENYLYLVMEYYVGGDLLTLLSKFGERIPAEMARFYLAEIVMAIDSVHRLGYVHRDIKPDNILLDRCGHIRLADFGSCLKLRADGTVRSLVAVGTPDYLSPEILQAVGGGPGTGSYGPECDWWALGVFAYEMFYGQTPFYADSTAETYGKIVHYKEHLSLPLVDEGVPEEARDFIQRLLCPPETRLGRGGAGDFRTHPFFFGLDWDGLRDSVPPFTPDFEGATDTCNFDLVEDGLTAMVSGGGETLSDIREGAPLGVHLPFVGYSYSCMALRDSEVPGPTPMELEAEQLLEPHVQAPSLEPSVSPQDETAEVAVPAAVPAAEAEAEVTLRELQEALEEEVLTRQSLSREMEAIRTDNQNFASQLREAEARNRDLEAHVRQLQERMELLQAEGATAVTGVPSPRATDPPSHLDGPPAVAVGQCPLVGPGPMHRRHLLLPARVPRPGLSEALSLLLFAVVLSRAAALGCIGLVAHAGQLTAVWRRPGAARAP

Structure (SMILES) | assay | setting | endpoint | value
CC(C)(C)c1nc2c(s1)c1nc(N)ncc1c1ccc(NS(=O)(=O)c3c(F)cccc3F)c(F)c12 | enzyme activity, inhibitor, radiometric | 1 µM | remaining activity | 95%
Cn1c2c(Cl)c(Cl)ccc2c2cc[nH]c(=O)c21 | thermal stability, DSF | 10 µM | ΔTm | 0 °C
N#CCCc1ccc2c(c1)-c1[nH]c3ccc([N+](=O)[O-])cc3c1CC(=O)N2 | cell-free assay | 0.5 µM | remaining signal | 89.8%
Cn1c2c(c3ccc(Cl)c(Cl)c31)C(C#N)C1(CCCC1)NC2=O (stereo not shown) | thermal stability, DSF | 10 µM | ΔTm | -0.2 °C
CN(C)C(=O)Cn1cc(-c2nc([C@@](C)(c3ccc(-c4cnc(N)nc4)cc3)C3CC3)no2)cn1 | cell-free assay, competition with immobilised ligand | 1 µM | remaining binding | 100%
Cn1c2c(c3ccc(Cl)c(Cl)c31)C(C#N)C1(CCN(C(=O)OC(C)(C)C)CC1)NC2=O (racemic) | thermal stability, DSF | 10 µM | ΔTm | -0.5 °C
O=C(Nc1cnn(-c2csc(C(=O)NC3COC3)c2)c1)Nc1c(F)cccc1Cl | enzyme activity, inhibitor | 5 µM | remaining activity | 110%
Cc1ccc(C(=O)Nc2ccc(CN3CCN(C)CC3)c(C(F)(F)F)c2)cc1C#Cc1cnc2cccnn12 | enzyme activity, inhibitor | 23.5 nM | remaining activity | 100%
CS(=O)(=O)c1cc(C2(NC(=O)c3cncc4c3cnn4-c3ccc(F)cc3)CC2)ccn1 | cell-free assay, competition with immobilised ligand | 1 µM | remaining binding | 99%
COc1cc2c(Nc3ccc(Br)cc3F)ncnc2cc1OCC1CCN(C)CC1 | cell-free assay | 0.5 µM | remaining signal | 94.6%
COc1cc(Cl)c(C(=O)N[C@@H](CN[C@H]2CC[C@@H](N)CC2)Cc2ccc(C#N)cc2)cc1-c1ccc(CN[C@H](C)c2ccc(C)cc2)o1 | enzyme activity, inhibitor | 1 µM | remaining activity | 100%
CO[C@H]1CC[C@H](CNc2ccc(S(=O)(=O)NC(=O)c3ccc(N4CCN(CC5=C(c6ccc(Cl)cc6)CC(C)(C)CC5)CC4)cc3Oc3cnc4[nH]ccc4c3)cc2[N+](=O)[O-])CC1 | cell-free assay, competition with immobilised ligand | 1 µM | remaining binding | 91%
CCCOc1ccc(OC)c(F)c1C(=O)c1ccc(C(=O)N[C@@H]2CNC[C@H]2NC(=O)c2ccc3[nH]ncc3c2)cc1 | enzyme activity, inhibitor | 10 µM | remaining activity | 93%
C#Cc1cccc(Nc2ncnc3cc(OCCOC)c(OCCOC)cc23)c1 | cell-free assay | 0.5 µM | remaining signal | 96.9%
CCCS(=O)(=O)Nc1ccc(F)c(C(=O)c2c[nH]c3ncc(-c4ccc(Cl)cc4)cc23)c1F | enzyme activity, inhibitor | 1 µM | inhibition | < 10%
C[C@H](c1ccnc(Nc2nc3ccc(-c4cc(N(C)C)ncn4)cc3[nH]2)c1)N1CCN(C(=O)CC(F)(F)F)CC1 | cell-free assay, competition with immobilised ligand | 0.1 µM | remaining binding | 100%
CCN(CC)CCNC(=O)c1c(C)[nH]c(/C=C2\C(=O)Nc3ccc(F)cc32)c1C | enzyme activity, inhibitor | 10 µM | inhibition | -5%
O=C(Nc1cnn(-c2csc(C(=O)NC3COC3)c2)c1)Nc1ccccc1Cl | enzyme activity, inhibitor | 5 µM | remaining activity | 102%
CN(C)c1ncnc(-c2ccc3nc(Nc4cc(CN5CCN(C(=O)CC(F)(F)F)CC5)ccn4)[nH]c3c2)c1Cl | cell-free assay, competition with immobilised ligand | 1 µM | remaining binding | 91%
Cc1ccc(Nc2nccc(N(C)c3ccc4c(C)n(C)nc4c3)n2)cc1S(N)(=O)=O | enzyme activity, inhibitor | 0.3 µM | inhibition | -15%
CC1(C)NC(=O)c2[nH]c3c(Cl)c(Cl)ccc3c2C1C#N (stereo not shown) | thermal stability, DSF | 10 µM | ΔTm | 1 °C
CNC(=O)c1cc(Oc2ccc(NC(=O)Nc3ccc(Cl)c(C(F)(F)F)c3)cc2)ccn1 | enzyme activity, inhibitor | 10 µM | inhibition | -16%
O=C(O)[C@H]1[C@H](Cn2nnc3ccccc3c2=O)CC[C@@H]1C(=O)c1ccc(OCCC2CCOCC2)cc1 | cell-free assay, competition with immobilised ligand | 1 µM | remaining binding | 83%
Cn1c2c(Cl)c(Cl)ccc2c2cc(N)[nH]c(=O)c21 | thermal stability, DSF | 10 µM | ΔTm | 0.1 °C
CS(=O)(=O)NCC[C@H](NC(=O)c1cncc2c1cnn2-c1ccc(F)cc1)c1ccnc(S(C)(=O)=O)c1 | cell-free assay, competition with immobilised ligand | 1 µM | remaining binding | 100%
Nc1ncnc2occ(-c3ccc(NC(=O)Nc4cc(C(F)(F)F)ccc4F)cc3)c12 | cell-free assay, inhibitor | 20 µM | remaining signal | 73%
Cn1c2c(c3ccc(Cl)c(Cl)c31)C(C#N)C1(CCOCC1)NC2=O (stereo not shown) | thermal stability, DSF | 10 µM | ΔTm | 0 °C
CC(=O)N1CCC(c2ccc(C(=O)NC(=N)N)cc2C(F)(F)F)CC1 | cell-free assay, competition with immobilised ligand | 1 µM | remaining binding | 100%
